# Results pooled from the literature.
# Each line is one published result; the experiments were not run side by side.
Compound,cell line,assay,conditions,IC50 [µM]
FC(F)(F)c1cc(OCc2cc(-c3ccc(Cl)cc3Cl)no2)c2ccccc2n1,CAPAN-1,"cell growth or viability, MTS",72 h,> 100
C/C=C1\NC(=O)[C@H]2CSSCC/C=C/[C@H](CC(=O)N[C@H](C(C)C)C(=O)N2)OC(=O)[C@H](C(C)C)NC1=O,MP46,"cell growth or viability, ATP luminescence",72 h,0.00127
CC(C)(C)c1cnc(CSc2cnc(NC(=O)C3CCN(C(=O)CCCCCCCN4Cc5cc6c(cc5C4)C(=O)N(C4CCC(=O)NC4=O)C6=O)CC3)s2)o1 (stereo not drawn),SJSA-1,"cell growth or viability, MTT",,0.174
C[C@H]1C[C@H]2[C@@H]3CCC4=CC(=O)C=C[C@]4(C)[C@H]3C(=O)C[C@]2(C)[C@@]1(O)C(=O)CO,HepaRG,"reactive oxygen species, inhibitor",16 h,5.27
COc1ccc(N(C)c2nc(C)nc3ccccc23)cc1OCCCC(=O)NO,MP46,"cell growth or viability, ATP luminescence",72 h,0.0948
CCOc1ccc(Nc2c3c(nc4ccccc24)CCC3)cc1,THP-1,cell growth or viability,72 h,18.6
FC(F)(F)c1cc(OCc2cc(-c3ccccn3)no2)c2ccccc2n1,CAPAN-1,"cell growth or viability, MTS",72 h,> 100
COc1nnc2ccc(N3CCC(c4ccc(OCCN5CCN(C)C(=O)[C@H]5C)cc4)CC3)nn12,MP46,"cell growth or viability, ATP luminescence",72 h,0.0683
CC1(COc2ccc(CC3SC(=O)NC3=O)cc2)CCCCC1 (stereo not drawn),HepaRG,"reactive oxygen species, inhibitor",16 h,11.1
COc1cc(C2C3=C(COC3=O)N(CCO)c3cc4c(cc32)CCC4)cc(OC)c1OC (stereo not drawn),SUM159,"cell growth or viability, ATP luminescence",48 h,0.24
Nc1ccccc1NC(=O)c1ccc(Cn2cnc3c(Nc4ccc(Br)cc4F)ncnc32)cc1,THP-1,"cell growth or viability, MTT",72 h,0.41
CCNC(=O)c1cc2c(-c3cc(C(C)(C)O)ccc3Oc3c(C)cc(F)cc3C)cn(C)c(=O)c2[nH]1,MP46,"cell growth or viability, ATP luminescence",72 h,56600
O=c1cc(OCc2cc(-c3ccc(C(F)(F)F)cc3)no2)c2ccccc2o1,CAPAN-1,"cell growth or viability, MTS",72 h,> 100
COc1ccc(Nc2ncnc3c2ncn3Cc2ccc(C(=O)Nc3ccccc3N)cc2)cc1,THP-1,"cell growth or viability, MTT",72 h,0.93
c1ccc(-c2cc(CNc3cccc4cccnc34)on2)nc1,CAPAN-1,"cell growth or viability, MTS",72 h,13.1
O=C(CSc1nc2ccccc2s1)N/N=C/c1ccc(OCC(=O)Nc2cccc(Cl)c2)cc1,CAPAN-1,"cell growth or viability, MTS",72 h,18.2
Nc1ccn([C@@H]2O[C@H](CO)[C@@H](O)C2(F)F)c(=O)n1,MP46,"cell growth or viability, ATP luminescence",72 h,0.169
CC1(P2(=O)CCCCC2)C=CCC=C1,SW-620,"cell growth or viability, MTT",72 h,> 100
O=C(CSc1nc2ccccc2s1)N/N=C/c1ccc(OCC(=O)Nc2cccc([N+](=O)[O-])c2)cc1,CAPAN-1,"cell growth or viability, MTS",72 h,4.25
FC(F)(F)c1cc(OCc2cc(-c3ccccc3)no2)c2ccccc2n1,CAPAN-1,"cell growth or viability, MTS",72 h,7.4
CONC(=O)c1cccc2c1cc(C)n2-c1nc2c(c(NCc3ccccc3)n1)CCCN2,SW-620,cell growth or viability,72 h,2.3
